This passage reports IC50 and MIC results from ChEMBL document CHEMBL1137280, “Synthesis and structure-activity studies of novel benzocycloheptanone oxazolidinone antibacterial agents” (Bioorg Med Chem Lett, 2006).

Values after ≈ are worked out from the molar mass of the structure shown. A value given as a limit tells only on which side of the number the result lay.

Assay type in all cases: functional
One assay has as its system Escherichia coli. Nature of the assay: Antibacterial activity against Escherichia coli by transcription and translation assay. Summed up: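 Coupled in vitro transcription and translation system from Escherichia coli with a luciferase reporter; inhibition is read as loss of luciferase signal.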
The test system of a further assay is Staphylococcus aureus. The experiment in a line: Antibacterial activity against Staphylococcus aureus UC-76 SA-1. An outline of the steps:
(§1)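 MIC determined by broth microdilution following Clinical and Laboratory Standards Institute (formerly NCCLS) guidelines, across a panel of Gram-positive and fastidious Gram-negative organisms.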

In another assay the test system is Streptococcus pneumoniae. The experiment in a line: Antibacterial activity against Streptococcus pneumoniae SVI SP-3. An outline of the steps: as §1
A further assay has as its system Enterococcus faecalis. The experiment in a line: Antibacterial activity against Enterococcus faecalis MGH-2 EF1-1. An outline of the steps:
as §1

The test system of another assay is Haemophilus influenzae. Nature of the assay: Antibacterial activity against Haemophilus influenzae HI3542. The note with it: HI-3542. An outline of the steps:
as §1

A further assay deals with Moraxella catarrhalis. Nature of the assay: Antibacterial activity against Moraxella catarrhalis BC-3531. An outline of the steps:
as §1

A further assay concerns Streptococcus pyogenes. The experiment in a line: Antibacterial activity against Streptococcus pyogenes C-203. An outline of the steps: as §1

Consider `CC(=O)NC[C@H]1CN(c2ccc3c(c2)CCC/C(=C\c2cccn2C)C3=O)C(=O)O1`, for which the IC50 – broadly, the concentration at which inhibition is half-maximal – with Escherichia coli is 1.6 µM. In addition, the MIC stood at 1 µg/mL (≈ 2.45 µM) against Staphylococcus aureus; 0.25 µg/mL (≈ 0.614 µM) against Streptococcus pneumoniae; 0.5 µg/mL (≈ 1.23 µM) in the assay with Enterococcus faecalis; 16 µg/mL (≈ 39.3 µM) with Haemophilus influenzae; 4 µg/mL (≈ 9.82 µM) in the assay with Moraxella catarrhalis.
In the assay on Escherichia coli, `CC(=O)NC[C@H]1CN(c2ccc3c(c2)CCCCC3)C(=O)O1` returned an IC50 of 8 µM. Moreover, the MIC in the assay on Staphylococcus aureus is 64 µg/mL (≈ 212 µM); with Streptococcus pneumoniae, 8 µg/mL (≈ 26.5 µM); against Streptococcus pyogenes it was 2 µg/mL (≈ 6.61 µM); in the assay on Enterococcus faecalis it was above 64 µg/mL.
For `CC(=O)NC[C@H]1CN(c2ccc3c(c2)CCCCCC3=O)C(=O)O1`, in that order: 5.9 µM, 4 µg/mL (≈ 12.1 µM), 4 µg/mL (≈ 12.1 µM), 2 µg/mL (≈ 6.05 µM) and 8 µg/mL (≈ 24.2 µM).
Turning to `CC(=O)NC[C@H]1CN(c2ccc3c(c2)CCC/C(=C\c2ccc(S(C)(=O)=O)cc2)C3=O)C(=O)O1`, the IC50 in the assay with Escherichia coli worked out at 2.8 µM. Moreover, the MIC against Staphylococcus aureus was 1 µg/mL (≈ 2.07 µM); against Streptococcus pneumoniae, 0.25 µg/mL (≈ 0.518 µM); in the assay on Enterococcus faecalis, 0.5 µg/mL (≈ 1.04 µM); against Haemophilus influenzae, 16 µg/mL (≈ 33.2 µM); against Moraxella catarrhalis it was 4 µg/mL (≈ 8.29 µM).
`CC(=O)NC[C@H]1CN(c2ccc3c(c2)CCC/C(=C\c2cccc(C#N)c2)C3=O)C(=O)O1`: the IC50 in the assay with Escherichia coli came to 1.7 µM. In addition, the MIC in the assay on Staphylococcus aureus was determined as 0.5 µg/mL (≈ 1.16 µM); in the assay with Streptococcus pneumoniae, 0.25 µg/mL (≈ 0.582 µM); against Enterococcus faecalis it was 0.25 µg/mL (≈ 0.582 µM); against Haemophilus influenzae, 32 µg/mL (≈ 74.5 µM); against Moraxella catarrhalis, 2 µg/mL (≈ 4.66 µM).
For the compound `CC(=O)NC[C@H]1CN(c2ccc3c(c2)CCC/C(=C\c2ccc(OCCN(C)C)cc2)C3=O)C(=O)O1`, the IC50 in the assay on Escherichia coli was found to be 1.5 µM. Also, the MIC came out at 2 µg/mL (≈ 4.07 µM) with Staphylococcus aureus; 0.25 µg/mL (≈ 0.509 µM) with Streptococcus pneumoniae; 2 µg/mL (≈ 4.07 µM) in the assay on Enterococcus faecalis; 32 µg/mL (≈ 65.1 µM) in the assay with Haemophilus influenzae; 8 µg/mL (≈ 16.3 µM) against Moraxella catarrhalis.
In the assay on Escherichia coli, `CC(=O)NC[C@H]1CN(c2ccc3c(c2)CCC3=O)C(=O)O1` [PNU-82965] had an IC50 of 21 µM. In addition, the MIC was determined as 8 µg/mL (≈ 27.7 µM) in the assay with Staphylococcus aureus, 2 µg/mL (≈ 6.94 µM) in the assay with Streptococcus pneumoniae, 2 µg/mL (≈ 6.94 µM) in the assay on Streptococcus pyogenes and 8 µg/mL (≈ 27.7 µM) against Enterococcus faecalis.
In the assay with Escherichia coli, `CC(=O)NC[C@H]1CN(c2cc3c(cc2F)C(=O)CCCC3)C(=O)O1` yielded an IC50 of 90 µM. For the same compound, the MIC in the assay with Staphylococcus aureus was 64 µg/mL (≈ 191 µM); with Streptococcus pneumoniae it was 32 µg/mL (≈ 95.7 µM); with Streptococcus pyogenes, 32 µg/mL (≈ 95.7 µM); in the assay with Enterococcus faecalis it was 64 µg/mL (≈ 191 µM).
Consider `CC(=O)NC[C@H]1CN(c2ccc3c(c2)CCC/C(=C\c2ccc(OCCCN(C)C)cc2)C3=O)C(=O)O1`, for which half-maximal inhibition in the assay with Escherichia coli (IC50) was put at 1.2 µM. In addition, the MIC in the assay with Staphylococcus aureus amounted to 1 µg/mL (≈ 1.98 µM); in the assay with Streptococcus pneumoniae, 0.125 µg/mL (≈ 0.247 µM); with Enterococcus faecalis, 0.5 µg/mL (≈ 0.989 µM); against Haemophilus influenzae, 16 µg/mL (≈ 31.6 µM); against Moraxella catarrhalis it was 4 µg/mL (≈ 7.91 µM).
Compound `CC(=O)NC[C@H]1CN(c2ccc3c(c2)CCC/C(=C\c2ccc(CCO)cc2)C3=O)C(=O)O1` registered an IC50 in the assay on Escherichia coli of 2.6 µM. Also, the MIC against Staphylococcus aureus is 1 µg/mL (≈ 2.23 µM); in the assay with Streptococcus pneumoniae, 0.25 µg/mL (≈ 0.557 µM); against Enterococcus faecalis, 0.5 µg/mL (≈ 1.11 µM); in the assay on Haemophilus influenzae, 16 µg/mL (≈ 35.7 µM); in the assay on Moraxella catarrhalis, 4 µg/mL (≈ 8.92 µM).
As to `CC(=O)NC[C@H]1CN(c2ccc3c(c2)C(=O)CCC3)C(=O)O1`, half-maximal inhibition with Escherichia coli (IC50) required 4 µM. The MIC in the assay with Staphylococcus aureus turned out to be 32 µg/mL (≈ 106 µM); in the assay with Streptococcus pneumoniae, 8 µg/mL (≈ 26.5 µM); in the assay with Streptococcus pyogenes it was 16 µg/mL (≈ 52.9 µM); against Enterococcus faecalis, 16 µg/mL (≈ 52.9 µM).
For the compound `CC(=O)NC[C@H]1CN(c2cc(F)c3c(c2)CCCC=C3)C(=O)O1`, it took 9.3 µM to reach half-maximal inhibition in the assay on Escherichia coli (IC50). The MIC turned out to be 2 µg/mL (≈ 6.28 µM) in the assay on Staphylococcus aureus, 1 µg/mL (≈ 3.14 µM) in the assay with Streptococcus pneumoniae, 1 µg/mL (≈ 3.14 µM) with Streptococcus pyogenes and 2 µg/mL (≈ 6.28 µM) against Enterococcus faecalis.
Turning to `CC(=O)NC[C@H]1CN(c2ccc(N3CCOCC3)c(F)c2)C(=O)O1` [LINEZOLID], in the assay on Escherichia coli, the IC50 worked out at 3.3 µM. The results for the MIC against Streptococcus pyogenes and against Haemophilus influenzae were 1 µg/mL (≈ 2.96 µM) and 16 µg/mL (≈ 47.4 µM), respectively.
`CC(=O)NC[C@H]1CN(c2ccc3c(c2)CCCC=C3)C(=O)O1` displayed a concentration for half-maximal inhibition (IC50) in the assay with Escherichia coli of 1.3 µM. The MIC with Staphylococcus aureus worked out at 1 µg/mL (≈ 3.33 µM); in the assay with Streptococcus pneumoniae it was 0.5 µg/mL (≈ 1.66 µM); against Streptococcus pyogenes, 0.5 µg/mL (≈ 1.66 µM); against Enterococcus faecalis, 1 µg/mL (≈ 3.33 µM).
`CC(=O)NC[C@H]1CN(c2ccc3c(c2)CCC/C(=C\c2ccsc2)C3=O)C(=O)O1` yielded an IC50 in the assay on Escherichia coli of 1.1 µM. Further, the MIC against Staphylococcus aureus came to 2 µg/mL (≈ 4.87 µM); against Streptococcus pneumoniae it was 0.125 µg/mL (≈ 0.305 µM); in the assay with Enterococcus faecalis, 0.5 µg/mL (≈ 1.22 µM); against Haemophilus influenzae, 2 µg/mL (≈ 4.87 µM); against Moraxella catarrhalis it was 1 µg/mL (≈ 2.44 µM).
As to `CC(=O)NC[C@H]1CN(c2ccc3c(c2)CCC/C(=C\c2ccc(O)cc2)C3=O)C(=O)O1`, the IC50 in the assay on Escherichia coli came to 0.95 µM. Further, the MIC with Staphylococcus aureus turned out to be 0.5 µg/mL (≈ 1.19 µM); against Streptococcus pneumoniae, 0.125 µg/mL (≈ 0.297 µM); in the assay on Enterococcus faecalis, 0.5 µg/mL (≈ 1.19 µM); in the assay with Haemophilus influenzae it was 8 µg/mL (≈ 19 µM); with Moraxella catarrhalis, 2 µg/mL (≈ 4.76 µM).
As for `CC(=O)NC[C@H]1CN(c2ccc3c(c2)CCC/C(=C\c2ccccc2)C3=O)C(=O)O1`, the IC50 in the assay with Escherichia coli came to 2.7 µM. The MIC turned out to be 1 µg/mL (≈ 2.47 µM) against Staphylococcus aureus; 0.25 µg/mL (≈ 0.618 µM) against Streptococcus pneumoniae; 0.5 µg/mL (≈ 1.24 µM) against Enterococcus faecalis; 16 µg/mL (≈ 39.6 µM) in the assay on Haemophilus influenzae; 4 µg/mL (≈ 9.89 µM) with Moraxella catarrhalis.
In the assay with Escherichia coli, `CC(=O)NC[C@H]1CN(c2cnc3c(c2)CCCCC3=O)C(=O)O1` displayed an IC50 of 13 µM. Further, the MIC amounted to 8 µg/mL (≈ 25.2 µM) with Staphylococcus aureus, 16 µg/mL (≈ 50.4 µM) with Streptococcus pneumoniae, 4 µg/mL (≈ 12.6 µM) against Streptococcus pyogenes and 8 µg/mL (≈ 25.2 µM) in the assay with Enterococcus faecalis.
In turn, `CC(=O)NC[C@H]1CN(c2ccc3c(c2)CCC/C(=C\c2ccc(F)cc2)C3=O)C(=O)O1` displayed an IC50 in the assay on Escherichia coli of 2.7 µM. For the same compound, the MIC stood at 0.5 µg/mL (≈ 1.18 µM) in the assay on Staphylococcus aureus; 0.25 µg/mL (≈ 0.592 µM) with Streptococcus pneumoniae; 0.5 µg/mL (≈ 1.18 µM) in the assay with Enterococcus faecalis; 2 µg/mL (≈ 4.73 µM) against Haemophilus influenzae; 2 µg/mL (≈ 4.73 µM) in the assay with Moraxella catarrhalis.
On to `CC(=O)NC[C@H]1CN(c2ccc(C(C)=O)cc2)C(=O)O1` [DUP-721], for which half-maximal inhibition in the assay with Escherichia coli (IC50) was put at 7.5 µM. The MIC in the assay with Staphylococcus aureus turned out to be 2 µg/mL (≈ 7.24 µM); in the assay with Streptococcus pneumoniae it was 2 µg/mL (≈ 7.24 µM); in the assay with Streptococcus pyogenes it was 1 µg/mL (≈ 3.62 µM); in the assay with Enterococcus faecalis, 2 µg/mL (≈ 7.24 µM).
Take `CC(=O)NC[C@H]1CN(c2cc(F)c3c(c2)CCCCC3=O)C(=O)O1`: half-maximal inhibition with Escherichia coli (IC50) was put at 9.4 µM. In addition, the MIC with Staphylococcus aureus worked out at 8 µg/mL (≈ 23.9 µM); with Streptococcus pneumoniae it was 2 µg/mL (≈ 5.98 µM); against Streptococcus pyogenes, 2 µg/mL (≈ 5.98 µM); in the assay on Enterococcus faecalis, 4 µg/mL (≈ 12 µM).
`CC(=O)NC[C@H]1CN(c2cc(F)c3c(c2F)CCCCC3=O)C(=O)O1` displayed an IC50 in the assay with Escherichia coli of 14 µM. Moreover, the MIC in the assay on Staphylococcus aureus turned out to be 32 µg/mL (≈ 90.8 µM); with Streptococcus pneumoniae, 8 µg/mL (≈ 22.7 µM); against Streptococcus pyogenes it was 16 µg/mL (≈ 45.4 µM); against Enterococcus faecalis, 16 µg/mL (≈ 45.4 µM).
`CC(=O)NC[C@H]1CN(c2ccc3c(c2)CCCCC3=O)C(=O)O1` came in with an IC50 in the assay on Escherichia coli of 3.9 µM. The MIC turned out to be 1 µg/mL (≈ 3.16 µM) against Staphylococcus aureus, 0.5 µg/mL (≈ 1.58 µM) against Streptococcus pneumoniae, 0.5 µg/mL (≈ 1.58 µM) against Streptococcus pyogenes and 0.5 µg/mL (≈ 1.58 µM) against Enterococcus faecalis.
In the assay with Escherichia coli, `CC(=O)NC[C@H]1CN(c2ccc3c(c2)CCC/C(=C\c2ccncc2)C3=O)C(=O)O1` yielded a concentration for half-maximal inhibition (IC50) of 1.7 µM. For the same compound, the MIC against Staphylococcus aureus was 1 µg/mL (≈ 2.47 µM); in the assay on Streptococcus pneumoniae, 0.5 µg/mL (≈ 1.23 µM); with Enterococcus faecalis, 1 µg/mL (≈ 2.47 µM); against Haemophilus influenzae, 16 µg/mL (≈ 39.5 µM); with Moraxella catarrhalis, 8 µg/mL (≈ 19.7 µM).
In the assay with Escherichia coli, `CC(=O)NC[C@H]1CN(c2ccc3c(c2F)CCCCC3=O)C(=O)O1` yielded an IC50 of 8.9 µM. For the same compound, the MIC in the assay with Staphylococcus aureus was 16 µg/mL (≈ 47.9 µM); in the assay with Streptococcus pneumoniae, 4 µg/mL (≈ 12 µM); with Streptococcus pyogenes, 8 µg/mL (≈ 23.9 µM); with Enterococcus faecalis, 8 µg/mL (≈ 23.9 µM).
